Data set [1] has as its system Rattus norvegicus. The data set can be described thus: Dose that inhibits paw swelling by 25% compared with control in carrgeenin rat paw edema assay. The data set is classed as functional. In outline: (§1)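 Rats given glycerides or indomethacin orally 2 h before subplantar injection of 0.1 mL 1.5% carrageenin solution.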
Data set [2] has as its system Rattus norvegicus. In words: Dose that inhibits paw swelling by 25% compared with control in carrgeenin rat paw edema assay; i = inactive at 18 umol/kg. The data set is classed as functional, organism-based. In outline:
as §1

In data set [3] the test system is Rattus norvegicus. In words: Dose that inhibits paw swelling by 25% compared with control in carrgeenin rat paw edema assay; i = inactive at 26 uM/Kg. Format: functional, organism-based. In outline:
as §1

The test system of data set [4] is Rattus norvegicus. The data set can be described thus: Gain in the body weight of rat was measured at 5.6 micro mol/kg/day. (+ means significant body weight). The data set is classed as functional, organism-based. In outline:
(§2)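 Adjuvant arthritis in rats: mycobacterial adjuvant injected subcutaneously into the tail; on day 14 animals with definite disease were selected and dosed daily on days 14-25. Hind paw swelling and severity scores (four paws scored) were expressed as % change vs diseased controls. Body weight gain was assessed over days 1-25; + marks significant gain.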

Data set [5] has as its system Rattus norvegicus. The data set can be described thus: inhibition of swelling in rat paw edema was measured at a dose of 1.4 micro mol/kg/day for days 14-25. The data set is classed as functional. In outline:
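Rat adjuvant arthritis: adjuvant injected subcutaneously into the tail; after 14 days, only rats with definite disease were treated, with daily doses on days 14-25. Hind paw swelling was expressed as percent change versus diseased controls. Severity was scored on four paws, and body weight gain was followed over days 1-25.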

Data set [6] has as its system Rattus norvegicus. In words: Gain in the body weight of rat was measured at 11.0 micro mol/kg/day. (+ means significant body weight). The data set is classed as functional, organism-based. In outline: as §2
Data set [7] has as its system Rattus norvegicus. In words: inhibition of swelling in rat paw edema was measured at a dose of 2.8 micro mol/kg/day for days 14-25. The data set is classed as functional. In outline: as §2
The subject of data set [8] is Rattus norvegicus. The data set can be described thus: inhibition of swelling in rat paw edema was measured at a dose of 5.6 micro mol/kg/day for days 14-25. The data set is classed as functional. In outline: as §2
The subject of data set [9] is Rattus norvegicus. The data set can be described thus: inhibition of swelling in rat paw edema was measured at a dose of 11.0 micro mol/kg/day for days 14-25. The data set is classed as functional. In outline: as §2
For data set [10], the system named is Rattus norvegicus. In words: Percent changes of hind paw edema and severity scores compared to control animals at 1.4 micro mol/kg/day. Format: functional. In outline: as §2
In data set [11] the test system is Rattus norvegicus. The data set can be described thus: Percent changes of hind paw edema and severity scores compared to control animals at 11.0 micro mol/kg/day. Format: functional. In outline:
as §2

Data set [12] is described as follows: Ratio of UD50 to that of ED25. As to conditions: read-out: Therapeutic ratio.
The test system of data set [13] is Rattus norvegicus. In words: Percent changes of hind paw edema and severity scores compared to control animals at 5.6 micro mol/kg/day. Format: functional. In outline: as §2
The subject of data set [14] is Rattus norvegicus. The data set can be described thus: Percent changes of hind paw edema and severity scores compared to control animals at 2.8 micro mol/kg/day. Format: functional. In outline: as §2
For data set [15], the species on record is Rattus norvegicus. The data set can be described thus: Dose which produced lesions in 50% of the treated animals. Format: functional. In outline: (§3)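 Stomachs of rats from the oral carrageenin paw edema study (dosed 2 h before carrageenin) examined for gastric lesions by the Brodie and Hansen method. UD50 is the dose producing lesions in 50% of treated animals.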

For data set [16], the system named is Rattus norvegicus. In words: inhibition of swelling in rat adjuvant-induced arthritis was measured at a dose of 3.3 micro mol/kg/day for days 14-25.
The test system of data set [17] is Rattus norvegicus. The data set can be described thus: Percent changes of hind paw edema and severity scores compared to control animals at 1.6 micro mol/kg/day. The data set is classed as functional. In outline:
as §2

Data set [18] relates to Rattus norvegicus. The data set can be described thus: Percent changes of hind paw edema and severity scores compared to control animals at 0.8 micro mol/kg/day. Format: functional. In outline:
as §2

For data set [19], the system named is Rattus norvegicus. The data set can be described thus: inhibition of swelling in rat paw edema was measured at a dose of 1.6 micro mol/kg/day for days 14-25. The data set is classed as functional. In outline:
as §2

Data set [20] has as its system Rattus norvegicus. The data set can be described thus: Gain in the body weight of rat was measured at 14.0 micro mol/kg/day. (+ means significant body weight). Format: functional, organism-based. In outline: as §2
The subject of data set [21] is Rattus norvegicus. In words: Gain in the body weight of rat was measured at 3.3 micro mol/kg/day. (+ means significant body weight). Format: functional, organism-based. In outline: as §2
For data set [22], the system named is Rattus norvegicus. The data set can be described thus: Percent changes of hind paw edema and severity scores compared to control animals at 14.0 micro mol/kg/day. Format: functional. In outline: as §2
Data set [23] relates to Rattus norvegicus. In words: inhibition of swelling in rat paw edema was measured at a dose of 0.8 micro mol/kg/day for days 14-25. The data set is classed as functional. In outline:
as §2

The test system of data set [24] is Rattus norvegicus. In words: Percent changes of hind paw edema and severity scores compared to control animals at 3.3 micro mol/kg/day. The data set is classed as functional. In outline:
as §2

The test system of data set [25] is Rattus norvegicus. The data set can be described thus: inhibition of swelling in rat paw edema was measured at a dose of 14.0 micro mol/kg/day for days 14-25. Format: functional. In outline: as §2
Data set [26] is filed under the species Rattus norvegicus. The data set can be described thus: compound was measured as dose which produces lesions in the treated animals. The data set is classed as functional. In outline: as §3
Data set [27] in a line: Ratio of UD50 to that of ED25. Format: ADME. As to conditions: read-out: Therapeutic ratio. In outline: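 Therapeutic index calculated as UD50 (dose causing gastric lesions in 50% of rats) divided by ED25 (dose inhibiting carrageenin paw edema by 25%), both from the same oral rat study.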
Data set [28] concerns Rattus norvegicus. In words: Gain in the body weight of rat was measured at 2.8 micro mol/kg/day. (+ means significant body weight). Format: functional, organism-based. In outline:
as §2

For data set [29], the system named is Rattus norvegicus. In words: inhibition of swelling in rat paw edema was measured at a dose of 7.0 micro mol/kg/day for days 14-25. The data set is classed as functional. In outline: as §2
The test system of data set [30] is Rattus norvegicus. The data set can be described thus: inhibition of swelling in rat paw edema was measured at a dose of 0.7 micro mol/kg/day for days 14-25. Format: functional. In outline:
as §2

For data set [31], the system named is Rattus norvegicus. The data set can be described thus: Percent changes of hind paw edema and severity scores compared to control animals at 7.0 micro mol/kg/day. Format: functional. In outline:
as §2

The subject of data set [32] is Rattus norvegicus. The data set can be described thus: Percent changes of hind paw edema and severity scores compared to control animals at 0.7 micro mol/kg/day. The data set is classed as functional. In outline:
as §2

Data set [33] deals with Rattus norvegicus. The data set can be described thus: Gain in the body weight of rat was measured at 7.0 micro mol/kg/day. (+ means significant body weight). The data set is classed as functional, organism-based. In outline: as §2

Molecules are shown by their SMILES. The source made the active and inactive calls. The calls are words filed in the database; no cut-off is given here.

In the data set with Rattus norvegicus [1], `CCCCCCCCCCCCCCCCCCCC(=O)OCC(COC(=O)CCCCCCCCCCCCCCCCCCC)OC(=O)Cc1c(C)n(C(=O)c2ccc(Cl)cc2)c2ccc(OC)cc12` yielded an ED25 of 38 µM/kg.

Regarding `COc1ccc2c(c1)c(CC(=O)OCC(COC(=O)Cc1c(C)n(C(=O)c3ccc(Cl)cc3)c3ccc(OC)cc13)OC(=O)Cc1c(C)n(C(=O)c3ccc(Cl)cc3)c3ccc(OC)cc13)c(C)n2C(=O)c1ccc(Cl)cc1`, the ED25 entry with Rattus norvegicus [2] was “inactive”.

For `CCCC(=O)OCC(COC(=O)CCC)OC(=O)Cc1c(C)n(C(=O)c2ccc(Cl)cc2)c2ccc(OC)cc12`, in the data set on Rattus norvegicus [1], the ED25 turned out to be 22 µM/kg.

`CCCCCCCC(=O)OCC(COC(=O)CCCCCCC)OC(=O)Cc1c(C)n(C(=O)c2ccc(Cl)cc2)c2ccc(OC)cc12` displayed an ED25 in the data set with Rattus norvegicus [1] of 12 µM/kg.

Take `COc1ccc2c(c1)c(CC(=O)OCC(O)COC(=O)Cc1c(C)n(C(=O)c3ccc(Cl)cc3)c3ccc(OC)cc13)c(C)n2C(=O)c1ccc(Cl)cc1`: in the data set on Rattus norvegicus [3], the ED25 entry is “inactive”.

As to `CCCCCCCCCCCC(=O)OCC(COC(=O)CCCCCCCCCCC)OC(=O)Cc1c(C)n(C(=O)c2ccc(Cl)cc2)c2ccc(OC)cc12`, the Change entry is listed as “significant body weight” in the data set on Rattus norvegicus [4]; “significant body weight” in the data set on Rattus norvegicus [6]; 30% in the data set with Rattus norvegicus [10]; 74% in the data set on Rattus norvegicus [11]; 53% in the data set with Rattus norvegicus [13]; 41% in the data set on Rattus norvegicus [14]. The Inhibition with Rattus norvegicus [5] is 30%; with Rattus norvegicus [7], 70%; in the data set with Rattus norvegicus [8] it was 63%; with Rattus norvegicus [9], 73%. Moreover, the selectivity ratio in data set [12] is 6. Moreover, the ED25 with Rattus norvegicus [1] was determined as 13 µM/kg. The molecule further yielded a UD50 in the data set filed under Rattus norvegicus [15] of 78 µM/kg.

Regarding `COc1ccc2c(c1)c(CC(=O)OCC(O)CO)c(C)n2C(=O)c1ccc(Cl)cc1` (centres undefined), the Inhibition is on record as 73% in the data set with Rattus norvegicus [16], 67% in the data set on Rattus norvegicus [19], 57% in the data set on Rattus norvegicus [23] and 76% in the data set with Rattus norvegicus [25]. Further, the Change in the data set with Rattus norvegicus [17] is on record as 42%; in the data set with Rattus norvegicus [18] it was 31%; in the data set on Rattus norvegicus [20], “significant body weight”; with Rattus norvegicus [21] it was “significant body weight”; in the data set with Rattus norvegicus [22], 53%; with Rattus norvegicus [24], 55%. This molecule also returned an ED25 with Rattus norvegicus [1] of 5 µM/kg.

In the case of `COc1ccc2c(c1)c(CC(=O)OC(COC(C)=O)COC(C)=O)c(C)n2C(=O)c1ccc(Cl)cc1`, the Inhibition is reported as 72% with Rattus norvegicus [16], 50% with Rattus norvegicus [19], 43% in the data set on Rattus norvegicus [23] and 79% with Rattus norvegicus [25]. Moreover, the Change in the data set on Rattus norvegicus [17] is listed as 28%; in the data set with Rattus norvegicus [18], 25%; with Rattus norvegicus [20] it was “significant body weight”; in the data set with Rattus norvegicus [21] it was “significant body weight”; in the data set with Rattus norvegicus [22], 60%; with Rattus norvegicus [24] it was 55%. In the data set filed under Rattus norvegicus [26], this molecule gave a UD50 of 67 µM/kg. Moreover, the selectivity ratio in data set [27] is 5. The ED25 in the data set on Rattus norvegicus [1] turned out to be 14 µM/kg.

`COc1ccc2c(c1)c(CC(=O)OC(CO)CO)c(C)n2C(=O)c1ccc(Cl)cc1` gave an ED25 with Rattus norvegicus [1] of 21 µM/kg.

Molecule `COc1ccc2c(c1)c(CC(=O)OCC(CO)OC(=O)Cc1c(C)n(C(=O)c3ccc(Cl)cc3)c3ccc(OC)cc13)c(C)n2C(=O)c1ccc(Cl)cc1` (centres undefined) had an ED25 with Rattus norvegicus [1] of 31 µM/kg.

Turning to `CCCCCCCCCC(=O)OCC(COC(=O)CCCCCCCCC)OC(=O)Cc1c(C)n(C(=O)c2ccc(Cl)cc2)c2ccc(OC)cc12`, the ED25 in the data set with Rattus norvegicus [1] amounted to 18 µM/kg.

Turning to `COc1ccc2c(c1)c(CC(=O)O)c(C)n2C(=O)c1ccc(Cl)cc1` [INDOMETHACIN], the Inhibition in the data set with Rattus norvegicus [5] turned out to be 57%; in the data set on Rattus norvegicus [29] it was 75%; in the data set with Rattus norvegicus [30], 37%; with Rattus norvegicus [7], 76%. In addition, the Change entry with Rattus norvegicus [28] and in the data set on Rattus norvegicus [33] was “Active” in each case. Also, the Change in the data set with Rattus norvegicus [31] was 74%; with Rattus norvegicus [10] it was 33%; with Rattus norvegicus [32], 25%; with Rattus norvegicus [14], 56%. Further, the selectivity ratio in data set [12] was 2. In the data set on Rattus norvegicus [1], this molecule had an ED25 of 5 µM/kg. The UD50 in the data set listed under Rattus norvegicus [15] worked out at 10 µM/kg.

Regarding `CCCCCCCCCCCCCCCC(=O)OCC(COC(=O)CCCCCCCCCCCCCCC)OC(=O)Cc1c(C)n(C(=O)c2ccc(Cl)cc2)c2ccc(OC)cc12`, the ED25 in the data set with Rattus norvegicus [1] was 23 µM/kg.

For orientation: Inhibition means how much of the control response was suppressed.

(Values after ChEMBL document CHEMBL1121577, “Glycerides as prodrugs. 3. Synthesis and antiinflammatory activity of [1-(p-chlorobenzoyl)-5-methoxy-2-methylindole-3-acetyl]glycerides (indomethacin glycerides)” (J Med Chem, 1980).)
